ChEMBL document CHEMBL1141909, “3-Arylidene-1-(4-nitrophenylmethylene)-3,4-dihydro-1H-naphthalen-2-ones and related compounds displaying selective toxicity and reversal of multidrug resistance in neoplastic cells” (2005)

Legend:
[1] = Effect of compound on multidrug resistance in colon320 neoplasm cells at 4 ug/ml concentration; expressed as fluorescence activity ratio (treated/untreated cells); format: functional, Homo sapiens
[2] = Concentration for 50% cytotoxicity towards nonmalignant cells expressed in HPC normal pulp cells; conditions: Homo sapiens
[3] = Concentration for 50% cytotoxicity towards nonmalignant cells expressed in HPLF normal periodontal ligament fibroblasts; conditions: Homo sapiens
[4] = Concentration for 50% cytotoxicity towards nonmalignant cells expressed in HGF normal gingival fibroblasts; conditions: Homo sapiens
[5] = Concentration for 50% cytotoxicity towards malignant cells expressed in HSC-2 neoplastic cell line; format: functional; conditions: Homo sapiens
How it was run: (§1)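 Human oral squamous carcinoma HSC-2 and HSC-3 and submandibular gland carcinoma HSG cells were grown in DMEM with 10% heat-inactivated FBS. Near-confluent cells were exposed to various compound concentrations for 24 h. Viable cells were read by MTT (absorbance of stained lysate at 540). CC50 came from dose-response curves as the mean of duplicates.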

HSC-3 = assay: Concentration for 50% cytotoxicity towards malignant cells expressed in HSC-3 neoplastic cell line; format: functional; conditions: Homo sapiens; how it was run: as §1
HL-60 = assay: Concentration for 50% cytotoxicity towards malignant cells expressed in HL-60 neoplastic cell line; format: functional; conditions: Homo sapiens
How it was run: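 Human promyelocytic leukaemia HL-60 cells were grown in RPMI1640 with 10% FBS and exposed to various compound concentrations for 24 h. Viable cell number was counted by trypan blue exclusion. CC50 was taken from dose-response curves, mean of duplicate determinations.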

[6] = Concentration for 50% cytotoxicity towards malignant cells expressed in HSG neoplastic cell line; format: functional; conditions: Homo sapiens; how it was run: as §1
[7] = Effect of compound on multidrug resistance in murine L-5178 cells at 40 ug/ml concentration; expressed as fluorescence activity ratio (treated/untreated cells); format: functional, Mus musculus
[8] = Effect of compound on multidrug resistance in colon320 neoplasm cells at 40 ug/ml concentration; expressed as fluorescence activity ratio (treated/untreated cells); format: functional, Homo sapiens
[9] = Effect of compound on multidrug resistance in murine L-5178 cells at 4 ug/ml concentration; expressed as fluorescence activity ratio (treated/untreated cells); format: functional, Mus musculus
[10] = Selectivity index of compound towards human malignant cell lines; format: functional
[11] = Effect of compound on multidrug resistance in murine L-5178 cells at 10 ug/ml concentration; expressed as fluorescence activity ratio (treated/untreated cells); format: functional, Mus musculus

Compound	Effect [1]	CC50 [2] [µM]	CC50 [3] [µM]	CC50 [4] [µM]	CC50 [5] [µM]	CC50 (HSC-3) [µM]	CC50 (HL-60) [µM]	CC50 [6] [µM]	Effect [7]	Effect [8]	Effect [9]	SI [10]	Effect [11]
COc1cc(/C=C2\CC/C(=C\c3ccc([N+](=O)[O-])cc3)C2=O)cc(OC)c1OC	1.96	> 400	> 400	> 400	> 400	> 400	> 400	> 400	6.62	1.28	3.06	~1	
COc1ccc(/C=C2\CCC/C(=C\c3ccc([N+](=O)[O-])cc3)C2=O)cc1OC	6.12	82	95	53	2.3	4.4	4.3	13	47.3	4.62	20.4	13	
O=C1/C(=C/c2ccc(O)cc2)CCC/C1=C\c1ccc([N+](=O)[O-])cc1	1.15	> 400	> 400	> 400	8.1	13	4.4	> 400	0.97	0.6	0.94	~3.8	
COc1cc(/C=C2\Cc3ccccc3/C(=C\c3ccc([N+](=O)[O-])cc3)C2=O)cc(OC)c1OC	10.9	> 400	> 400	> 400	0.55	2.9	0.55	3	120	13	134	> 229	
COc1cc(/C=C2/C(=O)/C(=C/c3ccc([N+](=O)[O-])cc3)c3ccccc32)cc(OC)c1OC		153	> 400	89	221	> 400	318	> 400				~0.6	
O=C1/C(=C/c2ccc(Cl)cc2)CCC/C1=C\c1ccc([N+](=O)[O-])cc1	0.6	345	332	191	1.5	4.6	4.1	15	0.94	0.53	1.16	46	
COc1cc(/C=C2\CCC/C(=C\c3ccc([N+](=O)[O-])cc3)C2=O)ccc1O	1.98	> 400	171	165	2.8	5.2	3.4	11	0.83	1.13	1.5	> 44	
COc1ccc(/C=C2\Cc3ccccc3/C(=C\c3ccc([N+](=O)[O-])cc3)C2=O)cc1OC	7.19	> 400	> 400	> 400	0.92	4.2	0.56	4.4	55.9	11.4	44.1	> 159	
O=C1/C(=C/c2ccc(O)cc2)Cc2ccccc2/C1=C\c1ccc([N+](=O)[O-])cc1	1.99	113	75	85	5.2	14	2.5	11	39.3	11.7	135	12	
COc1cc(/C=C2\Cc3ccccc3/C(=C\c3ccc([N+](=O)[O-])cc3)C2=O)ccc1O	3.38	83	21	33	1.45	3.8	0.95	5.8	123	6.2	51.8	15	
O=C1/C(=C/c2ccc([N+](=O)[O-])cc2)CCC/C1=C\c1ccc2c(c1)OCO2	0.67	391	330	> 400	308	189	> 400	> 400	1.23	0.59	0.91	~1.2	
COc1ccc(/C=C2\CCC/C(=C\c3ccc([N+](=O)[O-])cc3)C2=O)cc1	0.5	> 400	> 400	> 400	> 400	> 400	> 400	> 400	0.82	0.58	0.76	~1	
COc1cc(/C=C2\CCC/C(=C\c3ccc([N+](=O)[O-])cc3)C2=O)cc(OC)c1OC	7.43	347	378	336	0.76	4.7	1.1	8.3	75.1	4.38	15.6	95	
COc1ccc(/C=C2\Cc3ccccc3/C(=C\c3ccc([N+](=O)[O-])cc3)C2=O)cc1	2.22	> 400	> 400	> 400	11	32	4.4	47	7.68	4.3	4.36	> 17	
O=C1/C(=C/c2ccc3c(c2)OCO3)Cc2ccccc2/C1=C\c1ccc([N+](=O)[O-])cc1	1.95	> 400	> 400	> 400	2.6	7.6	2.2	5	3.87	2.27	3.27	> 92	
COc1ccc(/C=C2\CC/C(=C\c3ccc([N+](=O)[O-])cc3)C2=O)cc1	0.63	> 400	> 400	> 400	63	> 400	> 400	> 400	0.69	0.37	0.59	~1.3	
COc1cccc2c1C(=O)c1c(O)c3c(c(O)c1C2=O)C[C@@](O)(C(=O)CO)C[C@@H]3O[C@H]1C[C@H](N)[C@H](O)[C@H](C)O1 [DOXORUBICIN]		414	> 400	233	0.68	2.9	0.47	1.9				> 235	
COc1ccc(CCN(C)CCCC(C#N)(c2ccc(OC)c(OC)c2)C(C)C)cc1OC (configuration not stated) [VERAPAMIL]													38.2
